Test results published in ChEMBL document CHEMBL1158555, “Structure-activity relationships of bioisosteric replacement of the carboxylic acid in novel androgen receptor pure antagonists” (Bioorg Med Chem, 2010).
Calls of active or inactive are those of the source. The rule behind the calls is not given here.

Experiments:
Androgen receptor = biological target: T1, Androgen receptor (Homo sapiens, UniProt P10275); test: Displacement of [3H]mibolerone from human AR expressed in CHO-K1 cells after 2 hrs by scintillation counting; type: cell-based
T1 sequence (P10275 whole entry): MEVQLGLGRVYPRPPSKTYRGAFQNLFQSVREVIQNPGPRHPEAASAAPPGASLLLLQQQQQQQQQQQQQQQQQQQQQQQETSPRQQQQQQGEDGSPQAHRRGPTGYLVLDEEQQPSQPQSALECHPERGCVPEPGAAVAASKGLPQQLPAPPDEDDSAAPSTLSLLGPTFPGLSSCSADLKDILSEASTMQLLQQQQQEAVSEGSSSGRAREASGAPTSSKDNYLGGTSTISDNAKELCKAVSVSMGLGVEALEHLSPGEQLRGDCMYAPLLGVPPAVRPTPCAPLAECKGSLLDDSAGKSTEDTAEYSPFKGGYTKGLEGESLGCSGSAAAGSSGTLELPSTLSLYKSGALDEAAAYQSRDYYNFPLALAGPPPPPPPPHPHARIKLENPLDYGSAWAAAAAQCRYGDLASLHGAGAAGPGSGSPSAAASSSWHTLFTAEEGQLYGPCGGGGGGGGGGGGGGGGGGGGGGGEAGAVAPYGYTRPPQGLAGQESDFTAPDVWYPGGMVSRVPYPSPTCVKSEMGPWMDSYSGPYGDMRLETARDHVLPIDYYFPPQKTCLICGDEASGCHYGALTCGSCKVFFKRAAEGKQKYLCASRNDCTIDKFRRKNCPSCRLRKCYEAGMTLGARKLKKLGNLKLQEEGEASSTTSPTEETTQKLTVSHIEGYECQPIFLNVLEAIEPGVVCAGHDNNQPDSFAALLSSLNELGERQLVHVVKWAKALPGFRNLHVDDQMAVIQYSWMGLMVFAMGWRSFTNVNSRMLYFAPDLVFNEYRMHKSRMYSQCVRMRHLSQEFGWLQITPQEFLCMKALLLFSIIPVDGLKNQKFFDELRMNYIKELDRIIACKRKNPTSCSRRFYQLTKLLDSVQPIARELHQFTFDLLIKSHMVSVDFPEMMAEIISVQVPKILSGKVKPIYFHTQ

[1] = Metabolic stability in human liver microsomes assessed as compound remaining at […] after 15 mins by LC-MS/MS analysis; type: ADME, Microsome; conditions: read-out: Stability
[2] = biological target: T2, Androgen receptor (Homo sapiens) (UniProt P10275); conditions: HeLa
T2 sequence (whole entry): T1 sequence (P10275 whole entry)

[3] = biological target: T2, Androgen receptor (Homo sapiens); test: Agonist activity at AR in human LNCAP cells assessed as effect on cell proliferation after 6 days; type: functional, cell-based
Method in brief: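 LNCaP cells were pre-starved and plated in phenol red-free RPMI 1640 with 5% DCC-FBS. After overnight attachment, test compound was added without R1881 for 6 days. Proliferation was read by MTS (CellTiter 96 AQueous One). Agonism was scored +/− from the growth dose-response curve.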

[4] = biological target: T2, Androgen receptor (Homo sapiens); conditions: HeLa; remark: listed apart in the source
Mus musculus = species on record: Mus musculus; test: Antiandrogenic activity in castrated mouse assessed as reduction in testosterone-induced wet weight gain of seminal vesicle; type: functional
LNCaP = test: Antitumor activity against human LNCAP cells xenografted in po dosed SCID mouse assessed as inhibition of tumor growth administered once daily in seven cycles of 5 days on and 2 days off schedule; type: functional, organism-based
Method in brief: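 LNCaP cells (2×10^6) were injected subcutaneously into 6-week-old male SCID mice. At tumour size 90–400 mm³, mice were randomised and dosed orally in 5% gum arabic at 10 mL/kg body weight. Dosing ran as seven cycles of 5 days on, 2 days off, with n = 6 per group.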

Cc1cc(C#N)c(C(F)(F)F)cc1N1C(=O)C(C)(C)N(CCCS(N)(=O)=O)C1=S
IC50 (Androgen receptor): > 5 µM | remaining [1]: 91% | EC5 [2]: > 10 µM

Cc1c(N2C(=O)C(C)(C)N(CCCS(N)(=O)=O)C2=S)ccc(C#N)c1C(F)(F)F
IC50 (Androgen receptor): 0.26 µM | Activity [3]: Active | remaining [1]: 89% | EC5 [2]: 2 µM

CC1(C)C(=O)N(c2ccc(C#N)c(C(F)(F)F)c2)C(=S)N1CCCNC(N)=O
IC50 (Androgen receptor): 0.8 µM | Activity [3]: inactive | EC5 [4]: 0.65 µM | EC5 [2]: 0.35 µM

CC1(C)C(=O)N(c2ccc(C#N)c(C(F)(F)F)c2)C(=S)N1CCCc1nnn[nH]1
IC50 (Androgen receptor): > 1 µM | Activity [3]: inactive | EC5 [4]: > 10 µM

CC1(C)C(=O)N(c2ccc(C#N)c(C(F)(F)F)c2)C(=S)N1CCCCS(N)(=O)=O
IC50 (Androgen receptor): > 1 µM | Activity [3]: inactive | EC5 [4]: > 10 µM | EC5 [2]: > 10 µM

CC1(C)C(=O)N(c2ccc(C#N)c(C(F)(F)F)c2)C(=S)N1CCCS(=O)(=O)O
IC50 (Androgen receptor): > 1 µM | Activity [3]: Active | EC5 [4]: > 10 µM

CC1(C)C(=O)N(c2ccc(C#N)cc2)C(=S)N1CCCS(N)(=O)=O
IC50 (Androgen receptor): > 5 µM | remaining [1]: 92% | EC5 [2]: > 10 µM

CC1(C)C(=O)N(c2ccc(C#N)c(C(F)(F)F)c2)C(=S)N1CCCS(N)(=O)=O
IC50 (Androgen receptor): 0.4 µM | Activity [3]: inactive | remaining [1]: 95% | EC5 [4]: > 10 µM | EC5 [2]: > 10 µM

CNS(=O)(=O)CCCN1C(=S)N(c2ccc(C#N)c(C(F)(F)F)c2)C(=O)C1(C)C
IC50 (Androgen receptor): 0.17 µM | Activity [3]: inactive | EC5 [4]: > 10 µM | EC5 [2]: 1.4 µM

CC1(C)C(=O)N(c2ccc(C#N)c(C(F)(F)F)c2)C(=S)N1CCCNS(N)(=O)=O
IC50 (Androgen receptor): > 1 µM | Activity [3]: inactive | EC5 [4]: > 10 µM | EC5 [2]: > 10 µM

CN1C(=S)N(c2ccc(C#N)c(C(F)(F)F)c2)C(=O)C1(C)C
IC50 (Androgen receptor): 0.015 µM | Activity [3]: Active | EC5 [4]: < 0.001 µM | EC5 [2]: 8e-05 µM

CC1(C)C(=O)N(c2ccc(C#N)c(C(F)(F)F)c2)C(=S)N1CCCC(N)=O
IC50 (Androgen receptor): 0.48 µM | Activity [3]: inactive | EC5 [4]: 3.6 µM | EC5 [2]: > 10 µM

Cc1cc(N2C(=O)C(C)(C)N(CCCS(N)(=O)=O)C2=S)ccc1C#N
IC50 (Androgen receptor): > 1 µM | Activity [3]: inactive | remaining [1]: 94% | EC5 [2]: > 10 µM

CC1(C)C(=O)N(c2ccc(C#N)c(C(F)(F)F)c2)C(=S)N1CCCC(=O)O
IC50 (Androgen receptor): 3.9 µM | Activity [3]: inactive | remaining [1]: 97% | EC5 [4]: > 10 µM | EC5 [2]: > 10 µM

CC1(C)C(=O)N(c2ccc(C#N)c(C(F)(F)F)c2)C(=S)N1CCS(N)(=O)=O
IC50 (Androgen receptor): 0.77 µM | Activity [3]: inactive | EC5 [4]: > 10 µM | EC5 [2]: 7.2 µM

COc1cc(N2C(=O)C(C)(C)N(CCCS(N)(=O)=O)C2=S)ccc1C#N
IC50 (Androgen receptor): 1.9 µM | Activity [3]: Active | remaining [1]: 100% | EC5 [2]: > 10 µM

CN(C)S(=O)(=O)CCCN1C(=S)N(c2ccc(C#N)c(C(F)(F)F)c2)C(=O)C1(C)C
IC50 (Androgen receptor): 0.08 µM | Activity [3]: Active | EC5 [4]: 0.11 µM

CC1(C)C(=O)N(c2ccc(C#N)c(Cl)c2)C(=S)N1CCCS(N)(=O)=O
IC50 (Androgen receptor): 0.44 µM | Activity [3]: inactive | remaining [1]: 100% | ED50 (Mus musculus): 10 mg/kg | inhibition (LNCaP): Dose-dependent effect
